Experimental data collected from several papers.
Each line is one published result; the experiments were not run side by side.
HDAC5: Histone deacetylase 5 (HDAC5, Homo sapiens, UniProt Q9UQL6)
SLC6A3: Sodium-dependent dopamine transporter (SLC6A3, Homo sapiens, UniProt Q01959)
DRD3: D(3) dopamine receptor (DRD3, Homo sapiens, UniProt P35462)

`CN(C)C(=O)c1cc2cnc(Nc3ccc(-c4cccc5c(=O)cc(N6CCOCC6)oc45)cc3)nc2n1C1CCCC1` has an IC50 of 0.202 µM (DNA-dependent protein kinase catalytic subunit (PRKDC, Homo sapiens, UniProt P78527); enzyme activity, inhibitor).
`COc1c(Cl)cccc1Nc1c(-c2ccncc2OC[C@@H]2COCCO2)[nH]c2c1C(=O)NCC2` has an IC50 of 0.053 µM (Discoidin domain-containing receptor 2 (DDR2, Homo sapiens, UniProt Q16832); ligand displacement, TR-FRET).
The IC50 of `CCCN(CCC)S(=O)(=O)c1ccc(C(=O)O)cc1` is reported as 2180 µM (Taste receptor type 2 member 16 (TAS2R16, Homo sapiens, UniProt Q9NYV7, N96T); inositol phosphate, antagonist, TR-FRET).
`COc1ccc(N(Cc2csc(-c3ccc(C)cc3)n2)C(=O)CCCCCC(=O)NO)cc1` gave an IC50 of over 10 µM (HDAC5; enzyme activity, inhibitor).
With `N#CC[C@@]12C[C@@H]1[C@@H](n1cnc3c(NCCCCCCc4ccccc4)nc(I)nc31)[C@H](O)[C@@H]2O` the IC50 was 1.7 µM (SLC6A3; transporter uptake, inhibitor, radiometric).
`NS(=O)(=O)c1ccc(Nc2nc(-c3cc4cc(Br)ccc4oc3=O)cs2)c(Br)c1` has an IC50 of 6.18 µM (Carbonic anhydrase 12 (CA12, Homo sapiens, UniProt O43570); enzyme activity, inhibitor, absorbance).
For `Cc1[nH]c(C)c(S(=O)(=O)Nc2ccc(C(F)(F)F)c3ncccc23)c1C(=O)N1CCC(F)(F)C1`, the IC50 was 15 µM (DRD3; G protein activation, antagonist, BRET).
`O=C(NO)c1ccc(Cn2cnc3c(Nc4ccc(Cl)cc4)ncnc32)cc1` gave an IC50 of 0.473 µM (HDAC5; enzyme activity, inhibitor).
The IC50 of `CCc1ccc(NS(=O)(=O)c2c(C)[nH]c(C)c2C(=O)N2CCC(F)(F)C2)cc1Cl` is reported as 5.2 µM (DRD3; β-arrestin recruitment, antagonist).
`N=C(N)c1ccc(OCCCCCOc2ccc(C(=N)N)cc2)cc1` gave an IC50 of over 100 µM (Coagulation factor XI (F11, Homo sapiens, UniProt P03951); enzyme activity, inhibitor, absorbance).
`CSc1ccc(NS(=O)(=O)c2c(C)[nH]c(C)c2C(=O)N2CCC(F)(F)C2)cc1Cl` gave an IC50 of 6 µM (DRD3; G protein activation, antagonist, BRET).
For `O[C@@H]1[C@H](O)[C@@H]2C[C@@H]2[C@H]1n1cnc2c(NCCC3CC3)ncnc21`, the IC50 was 9.3 µM (SLC6A3; transporter uptake, inhibitor, radiometric).
`Cc1[nH]c(C)c(S(=O)(=O)Nc2cc(Cl)cc(Cl)c2Cl)c1C(=O)N1CCC(F)(F)C1` has an IC50 of 12 µM (DRD3; β-arrestin recruitment, antagonist).
For `O=C(Nc1ccc2[nH]c(=O)oc2c1)C(=O)N1CCC(Cc2ccc(F)cc2)CC1`, the IC50 was 0.029 µM (Glutamate NMDA receptor; GRIN1/GRIN2B (GRIN1/GRIN2B, Homo sapiens, UniProt Q05586+Q13224); ion current, two-electrode voltage clamp; oocytes).
The IC50 of `Cc1[nH]c(C)c(C(=O)N2CCC(F)(F)C2)c1C(=O)Nc1ccc(C(F)(F)F)c(Cl)c1` is reported as 41 µM (DRD3; β-arrestin recruitment, antagonist).
The IC50 of `COc1ccc(N(Cc2csc(-c3ccccc3)n2)C(=O)CCCCCC(=O)NO)cc1` is reported as over 10 µM (HDAC5; enzyme activity, inhibitor).
